The source of these data is ChEMBL document CHEMBL1139478, “Piperazinobenzopyranones and phenalkylaminobenzopyranones: potent inhibitors of breast cancer resistance protein (ABCG2)” (J Med Chem, 2005).

For data set [1], the target named is T1, Broad substrate specificity ATP-binding cassette transporter ABCG2 (Homo sapiens, UniProt Q9UNQ0).
T1 sequence (Q9UNQ0 whole entry): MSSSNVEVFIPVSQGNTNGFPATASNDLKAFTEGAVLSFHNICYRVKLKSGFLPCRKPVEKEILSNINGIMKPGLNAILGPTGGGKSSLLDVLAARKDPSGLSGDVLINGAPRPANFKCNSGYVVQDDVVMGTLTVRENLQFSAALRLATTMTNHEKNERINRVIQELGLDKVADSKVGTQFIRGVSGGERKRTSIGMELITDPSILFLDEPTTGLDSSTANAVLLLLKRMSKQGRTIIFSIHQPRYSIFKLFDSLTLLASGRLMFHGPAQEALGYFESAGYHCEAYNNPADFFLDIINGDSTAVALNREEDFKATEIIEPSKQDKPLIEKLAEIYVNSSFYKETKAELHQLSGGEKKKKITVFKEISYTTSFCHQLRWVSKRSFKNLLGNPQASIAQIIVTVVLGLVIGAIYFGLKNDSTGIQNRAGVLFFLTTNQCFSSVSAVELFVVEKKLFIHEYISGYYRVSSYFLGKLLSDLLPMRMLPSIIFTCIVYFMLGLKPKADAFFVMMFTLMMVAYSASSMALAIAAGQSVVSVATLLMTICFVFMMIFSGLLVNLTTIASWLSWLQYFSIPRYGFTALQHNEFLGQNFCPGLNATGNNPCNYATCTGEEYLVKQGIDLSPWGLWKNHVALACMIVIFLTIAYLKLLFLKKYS
Kind of data set: Inhibition of BCRP expressed in mitoxantrone-resistant human HCT116 cells assessed as increase in mitoxantrone accumulation at 10 uM after 15 mins. Type of data set: cell-based. The note with it: hct-116, 0.25 h. Put shortly:
(§1)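 HCT116/R cells from ~90% confluent flasks, trypsinized, washed and resuspended at 10^6 cells/mL in serum-free RPMI. Preincubated 15 min at 37 °C with modulator (10 to 0.1 μM final, from 10 mM DMSO stock), then 3 μM mitoxantrone added for 30 min. Stopped with ice-cold PBS, washed; intracellular mitoxantrone by flow cytometry (488 nm excitation, 670 nm band-pass), mean fluorescence intensity in arbitrary units.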

Data set [2] is described as follows: Cytotoxicity against mitoxantrone-sensitive human HCT116 cells at 10 uM assessed as viable cells after 48 hrs. Format: cell-based, HCT-116. The note with it: read-out: Activity. Put shortly: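 HCT116/S cells exposed to compound at 10, 1 and 0.1 μM; cell cycle distribution (G0/G1, S, G2/M) and viability by flow cytometry after trypsin/spermine detergent buffer 10 min room temperature, trypsin inhibitor plus ribonuclease A 10 min, then PI 10 min, read immediately.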

Data set [3] concerns the target T1, Broad substrate specificity ATP-binding cassette transporter ABCG2. Kind of data set: Inhibition of BCRP expressed in mitoxantrone-resistant human HCT116 cells assessed as increase in mitoxantrone accumulation at 1 uM after 15 mins. Type of data set: cell-based. The note with it: hct-116, 0.25 h. The method, boiled down:
as §1

In data set [4] the test system is HCT-116. Put plainly: Potentiation of mitoxantrone-induced cytotoxicity in mitoxantrone-resistant human HCT116 cells at 10 uM assessed as dead cells after 48 hrs by flow cytometry. Type of data set: cell-based. The note with it: hct-116, 48 h. The method, boiled down:
(§2)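 After 24 h attachment, HCT116/R medium replaced with fresh medium holding 1 μM mitoxantrone plus modulator (10, 1, 0.1 μM); 48 h at 37 °C, PBS washes. Dead cells by propidium iodide uptake (2 μg/mL) in unfixed cells, FSC/FL2 flow cytometry; apoptosis by annexin V-FITC/PI staining, 10 min room temperature, flow cytometry; viable, apoptotic and dead percentages reported.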
(In general: A flow cytometer gives signals particle by particle.)

Data set [5] has as its system HCT-116. Kind of data set: Potentiation of mitoxantrone-induced cytotoxicity in mitoxantrone-resistant human HCT116 cells at 10 uM assessed as apoptotic cells after 48 hrs by flow cytometry. The settings on record: hct-116, 48 h. Type of data set: cell-based. The method, boiled down: as §2

SMILES strings stand for the structures.

On to `CC(C)(C)OC(=O)N1CCN(C(=O)c2cc(=O)c3c(O)cccc3o2)CC1`, for which, in data set [1], the Fluorescence intensity amounted to 179 a.u. In addition, the viability at 48 h, 10 µM in data set [2] was 60%. Take `Cc1ccc(NC(=O)c2ccc(CN3CCN(C)CC3)cc2)cc1Nc1nccc(-c2cccnc2)n1` [IMATINIB]: the Fluorescence intensity in data set [1] came to 334 a.u.

Turning to `O=C(NCCc1ccccc1)c1cc(=O)c2c(O)cccc2o1`, in data set [1], the Fluorescence intensity is given as 282 a.u. Further, in data set [2], the viability at 48 h, 10 µM worked out at 60%.

Turning to `O=C(c1cc(=O)c2c(O)cccc2o1)N1CCN(CCO)CC1`, the Fluorescence intensity in data set [1] worked out at 72 a.u.

As to `COc1ccc(CNC(=O)c2cc(=O)c3c(O)cccc3o2)cc1OC`, in data set [1], the Fluorescence intensity is 197 a.u. As for `CCN1CCN(C(=O)c2cc(=O)c3c(O)cccc3o2)CC1`, the Fluorescence intensity in data set [1] is given as 108 a.u. Same read-out and setting: then `O=C(c1cc(=O)c2c(O)cccc2o1)N1CCN(CC2CCCCC2)CC1`, with 92 a.u. Regarding `COc1ccc(CCNC(=O)c2cc(=O)c3c(O)cccc3o2)cc1`, the results for the Activity entry in data set [3], in data set [4] and in data set [5] were “Active”, 8% and 42%, respectively. Further, the Fluorescence intensity in data set [1] is on record as 320 a.u. With `COc1ccc(CCNC(=O)c2cc(=O)c3c(O)cccc3o2)cc1OC`, in data set [3], the outcome was Active. The Fluorescence intensity in data set [1] was 315 a.u. In addition, in data set [2], the viability at 48 h, 10 µM was 60%. As to `CCCCN1CCN(C(=O)c2cc(=O)c3c(O)cccc3o2)CC1`, the Activity in data set [4] is recorded as 22%; in data set [5] it was 27%. For the same molecule, in data set [1], the Fluorescence intensity is listed as 223 a.u. In addition, in data set [2], the viability at 48 h, 10 µM stood at 60%. Turning to `CCCN1CCN(C(=O)c2cc(=O)c3c(O)cccc3o2)CC1`, in data set [1], the Fluorescence intensity turned out to be 104 a.u.

As for `CC(C)CN1CCN(C(=O)c2cc(=O)c3c(O)cccc3o2)CC1`, the Fluorescence intensity in data set [1] came to 92 a.u. Still for that read-out and setting: the result for `CCCCCN1CCN(C(=O)c2cc(=O)c3c(O)cccc3o2)CC1` reads 225 a.u; that for `COc1ccc2c3c([nH]c2c1)[C@H](C=C(C)C)N1C(=O)[C@@H]2CCCN2C(=O)[C@@H]1C3` [FUMITREMORGIN], 315 a.u; that for `CC(=O)N1CCN(C(=O)c2cc(=O)c3c(O)cccc3o2)CC1`, 112 a.u. Turning to `O=C(c1cc(=O)c2c(O)cccc2o1)N1CCNCC1`, the Fluorescence intensity in data set [1] came out at 86 a.u.
